The results in this text go back to ChEMBL document CHEMBL1153905, “Functionalized 3-benzylidene-indolin-2-ones: inducers of NAD(P)H-quinone oxidoreductase 1 (NQO1) with antiproliferative activity” (Bioorg Med Chem, 2009).

In general, IC50 refers to the concentration that gives 50% inhibition. Read a low IC50 as greater potency in that assay. The fold induction is the ratio of treated to control signal.

Series [1] deals with HCT-116. The series is described as follows: Antiproliferative activity against human HCT116 cells after 72 hrs by MTT assay. It is filed as functional, cell-based. Particulars: HCT-116, 72 h. The gist of the method: (§1)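 Cells seeded at 10,000 (MCF7), 4000 (HCT116) or 5000 (CCL186) per well and grown 24 h; MCF7 and CCL186 in EMEM with pyruvate, glutamine, 10% FBS; HCT116 in McCoy's 5A with 10% FBS. Compounds from DMSO stocks (≤1% DMSO final), 72 h exposure; MTT 0.5 mg/ml for 3 h, formazan in DMSO read at 590 nm. IC50 from sigmoidal survival curve, three separate occasions.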
(Tetrazolium assays rely on reduction of a dye to a coloured formazan, in cell work by metabolically active cells.)

For series [2], the system named is MCF7. The series is described as follows: Antiproliferative activity against human MCF7 cells after 72 hrs by MTT assay. It is filed as functional, cell-based. To be noted: MCF7, 72 h. The procedure, abridged:
as §1

Series [3] in a line: Antiproliferative activity against human CCL186 cells after 72 hrs by MTT assay. It is filed as cell-based. To be noted: CCL186, 72 h. The procedure, abridged: as §1
For series [4], the system named is MCF7. In words: Selectivity ratio of IC50 for human CCL186 cells to IC50 for human MCF7 cells. The procedure, abridged:
(§2)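 MTT assay. MCF7 and CCL186 cells were grown in EMEM/10% FBS, HCT116 in McCoy's 5A/10% FBS. Seeding was 10,000 (MCF7), 4000 (HCT116) and 5000 (CCL186) cells per well, 24 h. Compound exposure was 72 h, DMSO ≤1% final. MTT 0.5 mg/ml for 3 h, formazan dissolved in DMSO, A590. IC50 came from sigmoidal survival curves, with 3 separate occasions per concentration. Ratio = IC50 CCL186 / IC50 of the cancer line.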

The nature of series [5]: Selectivity ratio of IC50 for human CCL186 cells to IC50 for human HCT116 cells. It is filed as ADME, cell-based, HCT-116. To be noted: CCL186 cells and HCT116 cells, read-out: Ratio IC50. The gist of the method:
as §2

Series [6] has as its system HCT-116. In words: Cell cycle arrest in human HCT116 cells released from G1 block assessed as accumulation at sub G1 phase at 10 uM after 24 hrs by flow cytometry. It is filed as functional. (A flow cytometer gives signals particle by particle.)
In series [7] the test system is HCT-116. In words: Cell cycle arrest in human HCT116 cells released from G2 block assessed as accumulation at sub G1 phase at 10 uM after 24 hrs by flow cytometry. It is filed as functional.
The test system of series [8] is HCT-116. The series is described as follows: Cell cycle arrest in human HCT116 cells released from G1 block assessed as accumulation at G1 phase at 10 uM after 24 hrs by flow cytometry. It is filed as functional.
In series [9] the test system is HCT-116. The series is described as follows: Cell cycle arrest in human HCT116 cells released from G2 block assessed as accumulation at G1 phase at 10 uM after 24 hrs by flow cytometry. It is filed as functional.
Series [10] has as its system HCT-116. The series is described as follows: Cell cycle arrest in human HCT116 cells released from G1 block assessed as accumulation at S phase at 10 uM after 24 hrs by flow cytometry. It is filed as functional.
Series [11] relates to HCT-116. The series is described as follows: Cell cycle arrest in human HCT116 cells released from G2 block assessed as accumulation at S phase at 10 uM after 24 hrs by flow cytometry. It is filed as functional.
In series [12] the test system is HCT-116. In words: Cell cycle arrest in human HCT116 cells released from G1 block assessed as accumulation at G2/M phase at 10 uM after 24 hrs by flow cytometry. It is filed as functional.
Series [13] has as its system HCT-116. The series is described as follows: Cell cycle arrest in human HCT116 cells released from G2 block assessed as accumulation at G2/M phase at 10 uM after 24 hrs by flow cytometry. It is filed as functional.
Series [14] in a line: Cytotoxicity against mouse Hepa-1c1c7 cells after 48 hrs by MTT assay. It is filed as cell-based. Particulars: hepa-1c1c7, 48 h. The gist of the method:
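Murine hepatoma cells in α-MEM with 10% heat- and charcoal-treated fetal calf serum, passages 6–17; MTT read-out as for the cancer lines but with 48 h compound exposure. Highest concentration tested 25 µM. IC50 from survival-versus-concentration curve; mean and SD, n = 3.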

Series [15] deals with T1, CYP1A1 (Mus musculus, UniProt P00184).
T1 sequence (P00184 whole entry): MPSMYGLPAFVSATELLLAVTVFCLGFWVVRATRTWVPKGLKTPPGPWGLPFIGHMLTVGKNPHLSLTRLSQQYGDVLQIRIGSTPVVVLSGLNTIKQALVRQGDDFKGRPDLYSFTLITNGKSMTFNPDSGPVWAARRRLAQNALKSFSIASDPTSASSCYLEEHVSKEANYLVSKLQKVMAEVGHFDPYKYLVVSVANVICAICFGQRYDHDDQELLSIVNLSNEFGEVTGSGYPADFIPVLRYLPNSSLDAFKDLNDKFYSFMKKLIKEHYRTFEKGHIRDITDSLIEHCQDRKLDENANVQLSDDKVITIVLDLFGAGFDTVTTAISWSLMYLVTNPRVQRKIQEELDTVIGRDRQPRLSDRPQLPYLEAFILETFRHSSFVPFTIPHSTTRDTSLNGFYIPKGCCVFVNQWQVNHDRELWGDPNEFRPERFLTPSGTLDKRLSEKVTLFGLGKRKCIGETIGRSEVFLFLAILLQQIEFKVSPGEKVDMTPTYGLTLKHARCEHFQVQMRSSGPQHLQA
The series is described as follows: Induction of CYP1A1 activity in mouse Hepa-1c1c7 cells assessed as induction ratio at 10 uM after 48 hrs by EROD assay relative to control. It is filed as ADME, cell-based. The gist of the method: (§3)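 About 10,000 Hepa1c1c7 cells/well cultured 24 h, then compound (0.5% DMSO final) for 48 h, at roughly 4 × the concentration doubling NQO1 activity. After PBS wash, cells given 5 µM 7-ethoxyresorufin plus 2 mM salicylamide, 37 °C, 40 min; resorufin fluorescence ex 530/em 590 nm, corrected for compound fluorescence. Ratio = (treated − blank)/(DMSO control − blank); mean ± SD, n = 3.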

The target of series [16] is NAD(P)H dehydrogenase [quinone] 1 (Mus musculus) (UniProt Q64669). The series is described as follows: Induction of NQO1 activity in mouse Hepa-1c1c7 cells assessed as induction ratio at 10 uM after 48 hrs by MTT assay relative to control. It is filed as cell-based. The procedure, abridged: (§4)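 Hepa1c1c7 cells, 10,000 per well, 24 h, were then treated 48 h (DMSO ≤0.5%). Digitonin/EDTA lysates were assayed for menadione-dependent MTT-formazan formation using a G6P/G6PDH NADPH-generating mix with FAD at pH 7.4. The reaction ran 5 min, was stopped with dicoumarol, and read at A590. Degree of induction = (A test − blank)/(A control − blank). Ratios were read off the induction–concentration plot at the EROD test concentration.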
NAD(P)H dehydrogenase [quinone] 1 (Mus musculus), sequence (Q64669 whole entry): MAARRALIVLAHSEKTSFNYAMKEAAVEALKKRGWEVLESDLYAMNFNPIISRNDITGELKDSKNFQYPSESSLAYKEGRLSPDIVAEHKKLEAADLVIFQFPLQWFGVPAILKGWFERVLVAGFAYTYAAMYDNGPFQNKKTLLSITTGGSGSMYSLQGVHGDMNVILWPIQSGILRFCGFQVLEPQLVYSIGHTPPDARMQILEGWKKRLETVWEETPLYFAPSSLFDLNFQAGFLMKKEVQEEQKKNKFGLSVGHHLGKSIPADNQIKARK

The test system of series [17] is HCT-116. In words: Cell cycle arrest in human HCT116 cells released from G1 block assessed as accumulation at sub G1 phase at 5 uM after 24 hrs by flow cytometry. It is filed as functional.
Series [18] concerns HCT-116. The series is described as follows: Cell cycle arrest in human HCT116 cells released from G2 block assessed as accumulation at sub G1 phase at 5 uM after 24 hrs by flow cytometry. It is filed as functional.
Series [19] concerns HCT-116. The series is described as follows: Cell cycle arrest in human HCT116 cells released from G1 block assessed as accumulation at G1 phase at 5 uM after 24 hrs by flow cytometry. It is filed as functional.
The test system of series [20] is HCT-116. The series is described as follows: Cell cycle arrest in human HCT116 cells released from G2 block assessed as accumulation at G1 phase at 5 uM after 24 hrs by flow cytometry. It is filed as functional.
The subject of series [21] is HCT-116. In words: Cell cycle arrest in human HCT116 cells released from G1 block assessed as accumulation at S phase at 5 uM after 24 hrs by flow cytometry. It is filed as functional.
Series [22] concerns HCT-116. The series is described as follows: Cell cycle arrest in human HCT116 cells released from G2 block assessed as accumulation at S phase at 5 uM after 24 hrs by flow cytometry. It is filed as functional.
In series [23] the test system is HCT-116. The series is described as follows: Cell cycle arrest in human HCT116 cells released from G1 block assessed as accumulation at G2/M phase at 5 uM after 24 hrs by flow cytometry. It is filed as functional.
The subject of series [24] is HCT-116. In words: Cell cycle arrest in human HCT116 cells released from G2 block assessed as accumulation at G2/M phase at 5 uM after 24 hrs by flow cytometry. It is filed as functional.
Series [25] addresses NAD(P)H dehydrogenase [quinone] 1 (Mus musculus) (UniProt Q64669). In words: Induction of NQO1 activity in mouse Hepa-1c1c7 cells assessed as drug level required to double basal enzyme activity after 48 hrs by MTT assay. It is filed as cell-based. The procedure, abridged: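 Hepa1c1c7 cells were grown in α-MEM with charcoal-treated FCS, 10,000 per well, 24 h. Compound was given 48 h (DMSO ≤0.5%) over a 10–100-fold range below cytotoxic levels, up to 25 µM. Cells were lysed with digitonin/EDTA. NQO1 was assayed by menadione-driven MTT reduction (G6P/G6PDH/NADP, FAD, Tris pH 7.4), quenched with dicoumarol, A590. CD is the concentration doubling basal activity, taken from the induction–concentration plot; mean ± SD, n = 3.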

For series [26] the target is unchanged. In words: Induction of NQO1 activity in mouse Hepa-1c1c7 cells assessed as induction ratio at 1 uM after 48 hrs by MTT assay relative to control. It is filed as cell-based. The procedure, abridged: as §4
Series [27] concerns the target T1, CYP1A1. The series is described as follows: Induction of CYP1A1 activity in mouse Hepa-1c1c7 cells assessed as induction ratio at 1 uM after 48 hrs by EROD assay relative to control. It is filed as ADME, cell-based. The gist of the method: as §3

Regarding `COc1cccc(OC)c1/C=C1/C(=O)Nc2ccccc21`, the half-maximal inhibitory concentration (IC50) in the series with HCT-116 [1] worked out at 4.8 µM; in the series with MCF7 [2], 6.2 µM; in series [3], 17.8 µM; in series [14], 13.9 µM. In addition, the “Ratio IC50” value in the series on MCF7 [4] is recorded as 3.7. Also, in series [5], the selectivity ratio came out at 2.9. The Activity with HCT-116 [6] is 3.52%; in the series with HCT-116 [7], 9.51%; in the series on HCT-116 [8] it was 20.86%; with HCT-116 [9], 32.97%; in the series on HCT-116 [10], 16%; in the series with HCT-116 [11] it was 12.42%. Besides, the results for the Activity in the series with HCT-116 [12] and with HCT-116 [13] were 59.63% and 44.99%, respectively.

On to `O=C1Nc2ccccc2/C1=C\c1cc(O)ccc1O`, for which, at CYP1A1 [15], the fold induction at 48 h, 10 µM was determined as 2.87. The compound also showed an IC50 in series [14] of over 25 µM. Further, the Ratio in series [16] amounted to 7.69.

On to `COc1ccc(/C=C2/C(=O)Nc3ccccc32)c(OC)c1`, for which the IC50 in the series with HCT-116 [1] was found to be 8.8 µM; with MCF7 [2], 3.3 µM; in [3], 5.8 µM; in series [14], 11.1 µM. Besides, the “Ratio IC50” value with MCF7 [4] is reported as 0.7. For the same compound, the selectivity ratio in [5] turned out to be 1.8. The Activity was found to be 2.64% in the series with HCT-116 [17]; 12.49% with HCT-116 [18]; 26.14% with HCT-116 [19]; 34.66% with HCT-116 [20]; 12.37% with HCT-116 [21]; 13.43% in the series with HCT-116 [22]. The Activity in the series on HCT-116 [23] is listed as 58.82%; in the series with HCT-116 [24] it was 39.43%.

As to `C[S+]([O-])CCCCN=C=S` (centres undefined) [SULFORAPHANE], the CD in series [25] is 0.26 µM. In addition, in series [26], the Ratio is 3.89. Further, the fold induction at 48 h, 1 µM on CYP1A1 [27] was determined as 0.92.
